Series [1] in a line: Metabolic stability in mouse liver microsomes assessed as parent compound metabolism after 30 mins by LC-MS analysis. The settings on record: read-out: Drug metabolism. The series is classed as ADME, Microsome. In outline: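 Male CD1 mouse liver microsomes (1 mg/mL protein) incubated with 10 μM compound plus NADPH 1 mM, UDPGA 2.5 mM and MgCl2 3 mM in 10 mM PBS at 37 °C for 0 and 30 min. NADPH/UDPGA-free controls included. LC–MS quantitation of remaining compound; reported as percent parent metabolized after 30 min.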
A general note: Microsomes from liver hold many membrane-bound enzymes, among them those of drug oxidation.

Series [2] concerns SW-620. In words: cells. To be noted: Homo sapiens, SW-620, 72 h.
Series [3] deals with T1, Aurora kinase A (Homo sapiens, UniProt O14965).
T1 sequence (O14965 whole entry): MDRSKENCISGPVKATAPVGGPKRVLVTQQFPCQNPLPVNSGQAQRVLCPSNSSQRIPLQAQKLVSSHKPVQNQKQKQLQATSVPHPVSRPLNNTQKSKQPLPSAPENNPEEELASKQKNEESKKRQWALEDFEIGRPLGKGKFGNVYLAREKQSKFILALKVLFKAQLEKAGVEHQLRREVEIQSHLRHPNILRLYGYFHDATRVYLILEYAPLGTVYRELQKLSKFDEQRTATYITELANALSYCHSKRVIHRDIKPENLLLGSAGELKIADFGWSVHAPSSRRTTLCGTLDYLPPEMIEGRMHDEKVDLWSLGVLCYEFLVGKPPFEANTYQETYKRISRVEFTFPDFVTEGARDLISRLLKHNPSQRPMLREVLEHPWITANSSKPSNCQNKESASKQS
In words: Inhibition of GST-tagged human Aurora A kinase expressed in baculovirus system.

Series [4] can be described thus: Metabolic stability in human liver microsomes assessed as parent compound metabolism after 30 mins by LC-MS analysis. The series is classed as ADME, Microsome. To be noted: read-out: Drug metabolism. In outline: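 Test compound at 10 μM with pooled mixed-gender human liver microsomes (1 mg/mL protein), NADPH 1 mM, UDPGA 2.5 mM and MgCl2 3 mM in 10 mM PBS at 37 °C for 0 and 30 min. Controls omit NADPH/UDPGA. Compound remaining measured by LC–MS; reported as percent of parent metabolized at 30 min.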

Series [5] has as its target hERG (KCNH2) (Homo sapiens, UniProt Q12809). In words: Inhibition of human ERG at 10 uM by cell-based electrophysiology assay.

One may read the GI50 as the concentration that inhibits growth by half. Read a low GI50 as more potent growth inhibition. As a reminder, the IC50 is the point on the concentration scale where inhibition reaches its midpoint. Read a high IC50 as weaker potency in that assay. As usually defined, the inhibition is the change of the read-out against control, counted positive when it falls. The low end stands for a response near the control, the high end for a response far below the control.

Sequence of hERG (KCNH2) (Q12809 whole entry): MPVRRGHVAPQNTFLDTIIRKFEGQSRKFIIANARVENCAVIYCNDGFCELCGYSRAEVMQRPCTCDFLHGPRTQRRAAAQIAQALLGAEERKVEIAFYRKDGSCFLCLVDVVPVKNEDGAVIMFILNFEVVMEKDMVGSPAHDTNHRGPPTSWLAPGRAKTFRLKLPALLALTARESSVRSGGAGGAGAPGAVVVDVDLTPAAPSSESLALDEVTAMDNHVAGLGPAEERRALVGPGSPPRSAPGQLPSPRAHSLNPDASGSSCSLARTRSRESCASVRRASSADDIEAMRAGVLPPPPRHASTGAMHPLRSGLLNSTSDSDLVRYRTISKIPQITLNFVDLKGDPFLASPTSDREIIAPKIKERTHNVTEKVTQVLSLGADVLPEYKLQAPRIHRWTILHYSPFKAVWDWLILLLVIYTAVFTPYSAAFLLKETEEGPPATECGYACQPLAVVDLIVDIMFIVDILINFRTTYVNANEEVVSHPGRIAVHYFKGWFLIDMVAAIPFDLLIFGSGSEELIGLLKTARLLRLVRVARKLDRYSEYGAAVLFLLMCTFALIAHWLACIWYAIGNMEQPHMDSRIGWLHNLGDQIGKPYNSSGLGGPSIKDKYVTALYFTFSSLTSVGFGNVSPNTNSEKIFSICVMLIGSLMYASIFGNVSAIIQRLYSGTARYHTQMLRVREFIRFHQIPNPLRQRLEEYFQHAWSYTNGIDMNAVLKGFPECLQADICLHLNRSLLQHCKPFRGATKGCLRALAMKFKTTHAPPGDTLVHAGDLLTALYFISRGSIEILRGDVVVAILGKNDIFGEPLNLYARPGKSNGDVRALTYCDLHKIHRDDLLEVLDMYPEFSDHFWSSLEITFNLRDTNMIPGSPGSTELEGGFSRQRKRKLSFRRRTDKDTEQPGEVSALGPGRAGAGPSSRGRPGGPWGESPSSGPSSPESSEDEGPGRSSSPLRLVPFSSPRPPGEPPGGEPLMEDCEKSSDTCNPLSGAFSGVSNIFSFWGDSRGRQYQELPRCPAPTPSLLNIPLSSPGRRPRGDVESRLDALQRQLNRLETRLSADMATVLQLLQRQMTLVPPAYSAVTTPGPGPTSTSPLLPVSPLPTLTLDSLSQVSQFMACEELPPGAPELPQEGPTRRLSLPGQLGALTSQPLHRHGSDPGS

Consider `CCN1CCN(c2ccc(-c3nc4c(N5CCN(Cc6cc(C)on6)CC5)c(Cl)cnc4[nH]3)cc2)CC1`, for which the metabolised at 0.5 h in series [1] amounted to 37%; in series [4], 72%. In series [2], this molecule came in with a GI50 of 461 nM. Also, half-maximal inhibition in series [3] (IC50) was put at 6 nM. In series [5], this molecule returned an inhibition at 10 µM of 68%.
In turn, `Cc1cc(CN2CCN(c3c(Cl)cnc4nc(-c5ccn(C)n5)[nH]c34)CC2)no1` came in with a 50% growth inhibitory concentration (GI50) in series [2] of 2600 nM. Also, it took 118 nM to reach half-maximal inhibition in series [3] (IC50).
Consider `Cc1nn(C)cc1-c1nc2ncc(Cl)c(N3CCN(Cc4nonc4C)CC3)c2[nH]1`, for which the metabolised at 0.5 h in series [1] amounted to 91%; in series [4], 54%. In series [2], this molecule gave a 50% growth inhibitory concentration (GI50) of 250 nM. The midpoint of inhibition in series [3], the IC50, lay at 6 nM. Besides, at 10 µM the inhibition in series [5] was 50%.
In turn, `Cc1cc(CN2CCN(c3c(Br)cnc4nc(-c5csnn5)[nH]c34)CC2)no1` showed a GI50 in series [2] of 20000 nM. The half-maximal inhibitory concentration (IC50) in series [3] stood at 600 nM.
For the molecule `Cc1nn(C)cc1-c1nc2c(N3CCN(Cc4ncon4)CC3)c(Cl)cnc2[nH]1`, the metabolised at 0.5 h in series [1] came to 67%; in series [4], 22%.
As to `CCn1cc(-c2nc3ncc(Cl)c(N4CCN(Cc5cc(C)on5)CC4)c3[nH]2)cn1`, the metabolised at 0.5 h in series [1] stood at 16%; in series [4], 22%. The GI50 in series [2] worked out at 2180 nM. Moreover, the IC50 in series [3] is 41 nM. Also, the inhibition at 10 µM in series [5] is 51%.
For `Cc1cc(CN2CCN(c3c(Br)cnc4[nH]c(-c5ccc(N6CCOCC6)cc5)nc34)CC2)no1`, the metabolised at 0.5 h in series [1] is 50%; in series [4] it was 99%. This molecule also yielded a GI50 in series [2] of 860 nM. Further, the IC50 in series [3] turned out to be 7 nM.
On to `Cc1cc(CN2CCN(c3c(Cl)cnc4nc(-c5ccc(N6CCN(C)CC6)cc5)[nH]c34)CC2)no1`, for which the values for the metabolised at 0.5 h in series [1] and in series [4] were 25% and 89%, respectively. This molecule displayed a GI50 in series [2] of 570 nM.
Take `Cc1cc(CN2CCN(c3c(Cl)cnc4[nH]c(-c5ccc(N6CCN(C)CC6)cc5F)nc34)CC2)no1`: the metabolised at 0.5 h in series [1] was 65%; in series [4] it was 99%. In addition, in series [2], the GI50 is 7500 nM. This molecule also gave an IC50 in series [3] of 87 nM. The molecule further yielded an inhibition at 10 µM in series [5] of 81%.
For the molecule `Cc1cc(CN2CCN(c3c(Cl)cnc4[nH]c(-c5cn(C)nc5C5CC5)nc34)CC2)no1`, the figures for the metabolised at 0.5 h in series [1] and in series [4] were 80% and 64%, respectively. For the same molecule, in series [3], the 50% inhibitory concentration (IC50) was 4 nM.
`Cc1cc(CN2CCN(c3c(Cl)cnc4[nH]c(-c5ccoc5)nc34)CC2)no1` yielded a GI50 in series [2] of 6500 nM. The molecule further had an IC50 in series [3] of 68 nM.
In the case of `Cc1cc(CN2CCN(c3c(Cl)cnc4[nH]c(-c5cnn(C(C)C)c5)nc34)CC2)no1`, the metabolised at 0.5 h in series [1] turned out to be 30%; in series [4] it was 17%. The same molecule had a GI50 in series [2] of 2220 nM. In series [3], this molecule came in with an IC50 of 35 nM. The same molecule showed an inhibition at 10 µM in series [5] of 71%.
On to `Cc1cc(CN2CCN(c3c(Cl)cnc4nc(-c5ccnn5C)[nH]c34)CC2)no1`, for which the concentration for 50% growth inhibition (GI50) in series [2] was determined as 3190 nM. Moreover, the IC50 in series [3] was found to be 147 nM.
`Cc1cc(CN2CCN(c3c(Cl)cnc4nc(-c5cccc(CN(C)C)c5)[nH]c34)CC2)no1`: the metabolised at 0.5 h is 29% in series [1] and 36% in series [4]. In series [2], this molecule registered a GI50 of 840 nM. In series [3], this molecule gave an IC50 of 54 nM. Moreover, in series [5], the inhibition at 10 µM was 85%.
`Cc1cc(CN2CCN(c3c(Cl)cnc4nc(-c5cc(C)on5)[nH]c34)CC2)no1` showed a GI50 in series [2] of 1150 nM. The molecule also displayed an IC50 in series [3] of 434 nM.
The matching figures for `Cc1cc(CN2CCN(c3c(Br)cnc4nc(-c5nc(C)oc5C)[nH]c34)CC2)no1`: 4570 nM and 2200 nM.
`Cc1nc(CN2CCN(c3c(Cl)cnc4[nH]c(-c5cn(C)nc5C)nc34)CC2)no1`: the figures for the metabolised at 0.5 h in series [1] and in series [4] were 58% and 20%, respectively.
`Cc1cc(CN2CCN(c3c(Cl)cnc4nc(-c5nccn5C)[nH]c34)CC2)no1` returned a GI50 in series [2] of 16300 nM. The same molecule showed an IC50 in series [3] of 564 nM.

For the origin of these results see ChEMBL document CHEMBL2203264, “Optimization of imidazo[4,5-b]pyridine-based kinase inhibitors: identification of a dual FLT3/Aurora kinase inhibitor as an orally bioavailable preclinical development candidate for the treatment of acute myeloid leukemia” (J Med Chem, 2012).
